Experimental data reported in ChEMBL document CHEMBL1148267, “Synthesis and biological activity of a novel squalene epoxidase inhibitor, FR194738” (Bioorg Med Chem Lett, 2004).

Key:
[1] = Partition coefficient (logP); assay type: physicochemical; conditions: octanol/water
[2] = organism: Homo sapiens; test: In vitro inhibitory activity was evaluated against human squalence epoxidase; assay type: functional
In short: (§1)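 Source of enzyme: dog or rat liver microsomes, or HepG2 cell homogenate for human, solubilized in 2% Triton X-100. Each was incubated with AMO-1680, FAD, NADPH, EDTA, [³H]squalene and drug for 90 min at 37 °C. The reaction was stopped with ethanolic KOH. Non-saponifiable lipids were separated by silica TLC and 2,3-oxidosqualene radioactivity was counted to give IC50.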

[3] = organism: Canis familiaris; test: In vitro inhibitory activity was evaluated against dog squalence epoxidase; assay type: functional, Canis lupus familiaris; in short: as §1
[4] = organism: Rattus norvegicus; test: In vitro inhibitory activity was evaluated against rat squalence epoxidase; assay type: functional; in short: as §1
[5] = Compound was evaluated for area under the curve (0-8 h); assay type: ADME, organism-based; parameters: time < 8 hr; conditions: rat, in vivo
In short: (§2)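 Rats dosed orally with a single 10 mg/kg dose, given as a suspension in 0.5% methylcellulose. Plasma was sampled to derive Cmax, Tmax, AUC over 0–8 h and bioavailability.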

[6] = Compound was evaluated for maximum concentration (Cmax) in suspension of 0.5% methylcellulose at a dose of 10 mg/kg in rat; assay type: ADME, organism-based; parameters: dose 10 mg/kg; conditions: in vivo; in short: as §2
[7] = Bioavailability in rat; assay type: ADME, organism-based; conditions: in vivo; in short: as §2
[8] = Compound was evaluated for maximum time(Tmax) in suspension of 0.5% methylcellulose at a dose of 10 mg/kg in rat; assay type: ADME, organism-based; parameters: dose 10 mg/kg; conditions: in vivo; in short: as §2
[9] = system: Canis familiaris; test: Compound was evaluated for artherogenic index in plasma lipoprotein cholesterol level (LDL cholesterol / HDL cholesterol) at a dose of 32 mg/kg/day; assay type: ADME, organism-based, Canis lupus familiaris; conditions: dog, in vivo
In short: (§3)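 Male beagle dogs (9–11 kg, n=3) dosed orally twice daily for 28 days, at 3.2, 10 or 32 mg/kg/day. On day 14, serum lipoprotein fractions were separated by ultracentrifugation. LDL and HDL cholesterol were measured enzymatically and expressed as % change. Atherogenic index was taken as the LDL/HDL ratio.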

[10] = system: Canis familiaris; test: Compound was evaluated for change in the effect of plasma lipoprotein cholesterol level (HDL) at a dose of 3.2 mg/kg/day; assay type: ADME, organism-based, Canis lupus familiaris; conditions: dog, in vivo; in short: as §3
[11] = system: Canis familiaris; test: Compound was evaluated for change in the effect of plasma lipoprotein cholesterol level (HDL) at a dose of 32 mg/kg/day; assay type: ADME, organism-based, Canis lupus familiaris; conditions: dog, in vivo; in short: as §3
[12] = system: Canis familiaris; test: Compound was evaluated for change in the effect of plasma lipoprotein cholesterol level (HDL) at a dose of 10 mg/kg/day; assay type: ADME, organism-based, Canis lupus familiaris; conditions: dog, in vivo; in short: as §3
[13] = system: Canis familiaris; test: Compound was evaluated for change in the effect of plasma lipoprotein cholesterol level (LDL) at a dose of 32 mg/kg/day; assay type: ADME, organism-based, Canis lupus familiaris; conditions: dog, in vivo; in short: as §3
[14] = system: Canis familiaris; test: Compound was evaluated for artherogenic index in plasma lipoprotein cholesterol level (LDL cholesterol / HDL cholesterol) at a dose of 10 mg/kg/day; assay type: ADME, organism-based, Canis lupus familiaris; conditions: dog, in vivo; in short: as §3
[15] = system: Canis familiaris; test: Compound was evaluated for change in the effect of plasma lipoprotein cholesterol level (LDL) at a dose of 3.2 mg/kg/day; assay type: ADME, organism-based, Canis lupus familiaris; conditions: dog, in vivo; in short: as §3
[16] = system: Canis familiaris; test: Compound was evaluated for artherogenic index in plasma lipoprotein cholesterol level (LDL cholesterol / HDL cholesterol) at a dose of 3.2 mg/kg/day; assay type: ADME, organism-based, Canis lupus familiaris; conditions: dog, in vivo; in short: as §3
[17] = system: Canis familiaris; test: Compound was evaluated for change in the effect of plasma lipoprotein cholesterol level (LDL) at a dose of 10 mg/kg/day; assay type: ADME, organism-based, Canis lupus familiaris; conditions: dog, in vivo; in short: as §3
[18] = system: HepG2; test: In vitro inhibitory activity was evaluated on cholesterol biosynthesis in HepG2 cells; assay type: functional, cell-based; conditions: Homo sapiens
In short: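 HepG2 cells were kept overnight in 10% human lipoprotein-deficient serum, then preincubated 1 h with drug. [¹⁴C]acetate was added for 2 h. Cells were lysed and saponified with ethanolic KOH. Digitonin was added to the non-saponifiable lipids, and radioactivity of the digitonin-coprecipitable sterols was counted to give IC50.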

Work on `C=CCC(CC=C)(COc1cccc(CN(CC)C/C=C/C#CC(C)(C)C)c1)OCc1ccsc1` yielded a logP ([1]; read-out: logP) of 8.45 and an IC50 ([2]; Homo sapiens) of 160 nM.
Work on `CCN(C/C=C/C#CC(C)(C)C)Cc1cccc(OCCOCc2ccsc2)c1` yielded a logP ([1]; read-out: logP) of 6.6, an IC50 ([3]; Canis lupus familiaris) of 230 nM and an IC50 ([2]; Homo sapiens) of 25 nM.
In the case of `CCN(C/C=C/C#CC(C)(C)C)Cc1cccc(OCC(C)(C)OC(=O)c2ccsc2)c1`, the logP ([1]; read-out: logP) is reported as 7.48, the IC50 ([3]; Canis lupus familiaris) is reported as 370 nM and the IC50 ([2]; Homo sapiens) is reported as 23 nM.
For `CCN(C/C=C/C#CC(C)(C)C)Cc1cccc(OCC(CC)(CC)OCc2ccsc2)c1`, the logP ([1]; read-out: logP) was 8.36 and the IC50 ([2]; Homo sapiens) was 120 nM.
Compound `CCN(C/C=C/C#CC(C)(C)C)Cc1cccc(OCc2cc(-c3ccsc3)cs2)c1` has a logP ([1]; read-out: logP) of 8.19, an IC50 [4] of 36 nM and an AUC(0-t) at 8 h [5] of 1390 ng·h/mL. For the same compound, the Cmax [6] was 329 ng/mL, the bioavailability [7] was 16.5% and the IC50 ([3]; Canis lupus familiaris) was 43 nM. It also gave an IC50 ([2]; Homo sapiens) of 7.2 nM and a Tmax [8] of 1.67 h.
In the case of `CN(C/C=C/C#CC(C)(C)C)Cc1cccc(OCC(C)(C)OCc2ccsc2)c1`, the logP ([1]; read-out: logP) is reported as 6.78, the IC50 ([3]; Canis lupus familiaris) is reported as 77 nM and the IC50 ([2]; Homo sapiens) is reported as 11 nM.
Compound `CCN(C/C=C/C#CC(C)(C)C)Cc1cccc(OCC(C)(C)OCc2ccsc2)c1` has a logP ([1]; read-out: logP) of 7.3, an IC50 [3] of 34 nM and an IC50 ([2]; Homo sapiens) of 5.4 nM.
For `CCCN(C/C=C/C#CC(C)(C)C)Cc1cccc(OCC(C)(C)OCc2ccsc2)c1`, the logP ([1]; read-out: logP) was 7.83, the IC50 ([3]; Canis lupus familiaris) was 51 nM and the IC50 ([2]; Homo sapiens) was 31 nM.
`CCN(C/C=C/C#CC(C)(C)C)Cc1cccc(OCC(C)(C)OCc2ccsc2)c1.Cl` showed a logP [1] of 7.3, an IC50 [4] of 25 nM and an Activity [9] of -47%. It also gave an HDL [10] of 0%, an HDL [11] of -27% and an HDL [12] of -14%. The LDL [13] was -61%, the AUC(0-t) at 8 h [5] was 1870 ng·h/mL and the Cmax [6] was 486 ng/mL. For the same compound, the bioavailability [7] was 32.9%, the Activity [14] was -38% and the IC50 [3] was 14 nM. For the same compound, the LDL [15] was -2%, the IC50 [2] was 9.8 nM and the Activity [16] was -2%. It also gave a Tmax [8] of 1.17 h and an LDL [17] of -47%.
`CC(C)n1c(/C=C/[C@H](O)C[C@H](O)CC(=O)O)c(-c2ccc(F)cc2)c2ccccc21` [FLUVASTATIN] gave an IC50 [18] of 28 nM.
Compound `CCC(C)(C)C(=O)O[C@H]1C[C@@H](C)C=C2C=C[C@H](C)[C@H](CC[C@@H]3C[C@@H](O)CC(=O)O3)[C@H]21` [SIMVASTATIN] has an IC50 [18] of 40 nM.
